Measured values published in ChEMBL document CHEMBL1137159, “Aminotriazine 5-HT7 antagonists” (Bioorg Med Chem Lett, 2004).

Columns and labels:
[1] = molecular target: T1, 5-hydroxytryptamine receptor 2C (Homo sapiens, UniProt P28335); experiment: Binding affinity against 5-Hydroxy tryptamine 2C receptor
T1 sequence (P28335 whole entry): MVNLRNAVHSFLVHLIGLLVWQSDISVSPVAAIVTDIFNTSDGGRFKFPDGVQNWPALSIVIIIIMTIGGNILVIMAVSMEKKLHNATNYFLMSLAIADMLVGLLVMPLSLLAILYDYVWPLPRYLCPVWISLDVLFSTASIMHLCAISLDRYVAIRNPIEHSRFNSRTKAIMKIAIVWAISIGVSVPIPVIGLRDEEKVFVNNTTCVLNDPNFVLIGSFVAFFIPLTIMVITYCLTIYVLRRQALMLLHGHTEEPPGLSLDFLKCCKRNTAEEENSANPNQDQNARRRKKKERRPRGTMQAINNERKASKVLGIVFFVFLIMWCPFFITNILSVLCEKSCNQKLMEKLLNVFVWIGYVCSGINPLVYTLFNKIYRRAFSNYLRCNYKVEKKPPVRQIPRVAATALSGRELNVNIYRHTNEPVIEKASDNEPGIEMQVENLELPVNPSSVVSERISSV

[2] = molecular target: 5-hydroxytryptamine receptor 6 (Homo sapiens, UniProt P50406); experiment: Binding affinity against 5-Hydroxy tryptamine 6 receptor
Chain of 5-hydroxytryptamine receptor 6 (P50406 whole entry): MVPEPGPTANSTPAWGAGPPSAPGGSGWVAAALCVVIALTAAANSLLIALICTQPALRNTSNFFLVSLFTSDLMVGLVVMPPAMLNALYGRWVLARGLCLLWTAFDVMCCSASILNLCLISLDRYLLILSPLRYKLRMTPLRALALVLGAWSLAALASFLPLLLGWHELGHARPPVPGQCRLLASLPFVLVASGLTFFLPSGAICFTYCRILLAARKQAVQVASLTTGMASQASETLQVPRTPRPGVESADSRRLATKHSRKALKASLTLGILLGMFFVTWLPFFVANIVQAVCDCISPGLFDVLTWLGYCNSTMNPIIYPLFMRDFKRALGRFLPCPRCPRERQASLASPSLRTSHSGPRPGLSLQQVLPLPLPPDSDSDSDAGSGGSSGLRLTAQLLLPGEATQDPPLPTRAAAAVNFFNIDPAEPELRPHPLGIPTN

[3] = molecular target: 5-hydroxytryptamine receptor 7 (Homo sapiens, UniProt P34969); experiment: Binding affinity against 5-Hydroxy tryptamine 7 receptor
Chain of 5-hydroxytryptamine receptor 7 (P34969 whole entry): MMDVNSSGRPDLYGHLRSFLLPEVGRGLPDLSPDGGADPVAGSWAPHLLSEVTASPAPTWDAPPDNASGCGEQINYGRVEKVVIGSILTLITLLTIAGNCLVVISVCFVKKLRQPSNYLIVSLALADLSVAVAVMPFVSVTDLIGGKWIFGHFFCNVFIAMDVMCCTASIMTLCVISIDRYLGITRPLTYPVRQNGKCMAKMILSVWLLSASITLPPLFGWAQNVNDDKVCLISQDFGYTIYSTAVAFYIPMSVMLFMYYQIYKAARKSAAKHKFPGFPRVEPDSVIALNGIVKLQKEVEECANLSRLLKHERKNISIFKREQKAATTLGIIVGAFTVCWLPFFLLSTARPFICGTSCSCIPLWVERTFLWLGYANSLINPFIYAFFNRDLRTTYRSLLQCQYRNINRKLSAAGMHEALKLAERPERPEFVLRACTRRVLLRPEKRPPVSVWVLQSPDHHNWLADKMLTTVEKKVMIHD
How it was run: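 Membranes from CHO cells expressing human 5-HT7, homogenized, pelleted at 18,000g, stored at -80 °C. Each well held 30 µg protein in 50 mM HEPES. Incubation was 60 min at 25 °C with 0.1-1000 nM compound and 1 nM [3H]-5-carboxamidotryptamine; nonspecific binding was defined with 10 µM serotonin. Stopped with ice-cold HEPES, GF/B filtration, scintillation counting. Ki by nonlinear regression; triplicate or more.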

[4] = molecular target: T2, Adrenergic receptor alpha-1 (Homo sapiens, UniProt P35348+P25100+P35368); experiment: Binding affinity against Alpha1 adrenergic receptor; type: protein assay
T2 sequence (P35348 whole entry): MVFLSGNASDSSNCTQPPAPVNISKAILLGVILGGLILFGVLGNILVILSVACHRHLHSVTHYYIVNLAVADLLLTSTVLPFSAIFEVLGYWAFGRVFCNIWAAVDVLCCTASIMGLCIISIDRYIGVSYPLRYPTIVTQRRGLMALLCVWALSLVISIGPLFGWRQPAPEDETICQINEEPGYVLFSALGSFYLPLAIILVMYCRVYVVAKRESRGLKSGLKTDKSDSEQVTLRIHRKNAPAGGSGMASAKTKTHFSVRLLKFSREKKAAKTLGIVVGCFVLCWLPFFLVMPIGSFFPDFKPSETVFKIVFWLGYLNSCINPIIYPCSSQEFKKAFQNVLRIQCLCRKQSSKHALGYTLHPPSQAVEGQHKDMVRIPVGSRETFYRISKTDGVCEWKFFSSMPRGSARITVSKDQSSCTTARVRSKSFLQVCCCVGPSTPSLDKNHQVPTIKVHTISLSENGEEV
T2 sequence (P25100 whole entry): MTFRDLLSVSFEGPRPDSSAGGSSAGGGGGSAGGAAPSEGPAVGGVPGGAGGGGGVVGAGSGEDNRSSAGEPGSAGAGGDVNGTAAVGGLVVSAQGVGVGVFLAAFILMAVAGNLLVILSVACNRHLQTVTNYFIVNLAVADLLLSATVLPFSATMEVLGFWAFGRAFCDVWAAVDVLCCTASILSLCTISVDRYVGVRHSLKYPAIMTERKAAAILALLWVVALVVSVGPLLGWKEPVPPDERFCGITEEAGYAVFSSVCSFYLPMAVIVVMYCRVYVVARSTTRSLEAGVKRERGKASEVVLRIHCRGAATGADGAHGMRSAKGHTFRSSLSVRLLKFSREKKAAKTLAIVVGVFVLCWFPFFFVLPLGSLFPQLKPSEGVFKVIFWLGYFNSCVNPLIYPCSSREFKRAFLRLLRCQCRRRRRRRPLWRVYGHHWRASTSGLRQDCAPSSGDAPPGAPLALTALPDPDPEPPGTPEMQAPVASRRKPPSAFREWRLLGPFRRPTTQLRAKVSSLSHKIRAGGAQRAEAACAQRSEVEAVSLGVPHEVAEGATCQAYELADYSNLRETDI
T2 sequence (P35368 whole entry): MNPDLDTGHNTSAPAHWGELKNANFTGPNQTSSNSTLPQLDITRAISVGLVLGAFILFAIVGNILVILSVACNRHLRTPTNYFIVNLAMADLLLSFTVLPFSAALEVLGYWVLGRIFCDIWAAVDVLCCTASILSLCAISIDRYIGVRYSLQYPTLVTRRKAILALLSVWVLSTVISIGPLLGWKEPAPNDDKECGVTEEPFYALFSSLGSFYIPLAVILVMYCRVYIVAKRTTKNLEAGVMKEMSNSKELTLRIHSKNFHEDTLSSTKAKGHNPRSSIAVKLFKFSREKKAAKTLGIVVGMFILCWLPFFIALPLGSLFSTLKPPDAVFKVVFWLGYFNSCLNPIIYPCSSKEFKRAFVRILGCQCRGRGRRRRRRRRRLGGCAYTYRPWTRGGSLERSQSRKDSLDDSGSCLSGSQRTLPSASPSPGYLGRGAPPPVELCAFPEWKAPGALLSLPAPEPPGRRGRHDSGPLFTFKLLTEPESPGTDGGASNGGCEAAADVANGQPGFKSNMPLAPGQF

[5] = Oral bioavailability in rat; type: ADME, organism-based; conditions: in vivo

| Structure (SMILES) | Ki [1] [nM] | Ki [2] [nM] | Ki [3] [nM] | Ki [4] [nM] | bioavailability [5] [%] |
| --- | --- | --- | --- | --- | --- |
| C[C@H](Nc1nc(N)nc(NCCOc2ccccc2)n1)c1ccccc1 | > 1000 | > 1000 | 3 | 300 | 12 |
| C[C@H](Nc1nc(N)nc(NCCc2ccccn2)n1)c1ccc(F)cc1 | 160 | > 1000 | 9 | > 1000 | 15 |
| Cc1nc(NCCOc2ccccc2)nc(N[C@@H](C)c2ccccc2)n1 |  |  | 54 |  |  |
| C[C@H](Nc1nc(NCCOc2ccccc2)nc(N(C)C)n1)c1ccccc1 |  |  | 23 |  |  |
| C[C@H](Nc1nc(N)nc(NCCOc2ccc(F)cc2)n1)c1ccc(F)cc1 | > 1000 | > 1000 |  | 100 | 57 |
| CC(Nc1nc(N)nc(NCCc2ccccc2)n1)c1ccc(F)cc1 (stereo not drawn) |  |  | 8 |  |  |
| C[C@H](Nc1ncnc(NCCOc2ccccc2)n1)c1ccccc1 |  |  | 3 |  |  |
| C[C@@H](Nc1nc(N)nc(NCCOc2ccccc2)n1)c1ccccc1 |  |  | > 1000 |  |  |
| C[C@H](Nc1nc(N)nc(NCCc2ccc(F)cc2)n1)c1ccc(F)cc1 | 20 | 172 | 2 | 200 | 44 |
| C[C@H](Nc1nc(F)nc(NCCOc2ccccc2)n1)c1ccccc1 |  |  | 10 |  |  |
| CC(Nc1nc(N)nc(NCCc2cccs2)n1)c1ccc(F)cc1 (racemic) | 10 | 380 | 2 | > 1000 |  |
| CC(Nc1nc(N)nc(NCCCc2ccccc2)n1)c1ccccc1 (racemic) |  |  | 60 |  |  |
| CC(Nc1nc(N)nc(NCCOc2ccccc2)n1)c1ccccc1 (racemic) |  |  | 8 |  |  |
| CC(Nc1nc(N)nc(NCCc2cccnc2)n1)c1ccc(F)cc1 (racemic) |  |  | > 41000 |  |  |
| CC(Nc1nc(N)nc(NCCc2ccncc2)n1)c1ccc(F)cc1 (racemic) |  |  | > 1000 |  |  |
